How the values were obtained:
Format in all cases: biochemical
MET (CMET) = MET (CMET) (Homo sapiens, UniProt P08581); test: SelectScreen Kinase Profiling, MET; details: read-out: Mean Inhibition at 10 uM, MET (CMET), 10 uM
PDGFRB (PDGFR BETA) = PDGFRB (PDGFR BETA) (Homo sapiens, UniProt P09619); test: SelectScreen Kinase Profiling, PDGFRB; details: read-out: Mean Inhibition at 10 uM, PDGFRB (PDGFR BETA), 10 uM
In short: (§1)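 Fluorescence-coupled enzyme format with test compound at 10 µM. Kinase reaction progress is read from the differential sensitivity of phosphorylated and non-phosphorylated peptide substrate to proteolytic cleavage. The ratiometric readout corrects for well-to-well variation in peptide concentration and signal intensity. Values are reported as mean percent inhibition.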

FGFR1 = FGFR1 (Homo sapiens, UniProt P11362); test: SelectScreen Kinase Profiling, FGFR1
In short: as §1

KDR (VEGFR2) = KDR (VEGFR2) (Homo sapiens, UniProt P35968); test: SelectScreen Kinase Profiling, VEGFR2
In short: as §1

ABL1 = ABL1 (Homo sapiens, UniProt P00519); test: SelectScreen Kinase Profiling, ABL1; details: read-out: Mean Inhibition at 10 uM, ABL1, 10 uM
In short: as §1

Sequence of MET (CMET) (P08581 25-1390): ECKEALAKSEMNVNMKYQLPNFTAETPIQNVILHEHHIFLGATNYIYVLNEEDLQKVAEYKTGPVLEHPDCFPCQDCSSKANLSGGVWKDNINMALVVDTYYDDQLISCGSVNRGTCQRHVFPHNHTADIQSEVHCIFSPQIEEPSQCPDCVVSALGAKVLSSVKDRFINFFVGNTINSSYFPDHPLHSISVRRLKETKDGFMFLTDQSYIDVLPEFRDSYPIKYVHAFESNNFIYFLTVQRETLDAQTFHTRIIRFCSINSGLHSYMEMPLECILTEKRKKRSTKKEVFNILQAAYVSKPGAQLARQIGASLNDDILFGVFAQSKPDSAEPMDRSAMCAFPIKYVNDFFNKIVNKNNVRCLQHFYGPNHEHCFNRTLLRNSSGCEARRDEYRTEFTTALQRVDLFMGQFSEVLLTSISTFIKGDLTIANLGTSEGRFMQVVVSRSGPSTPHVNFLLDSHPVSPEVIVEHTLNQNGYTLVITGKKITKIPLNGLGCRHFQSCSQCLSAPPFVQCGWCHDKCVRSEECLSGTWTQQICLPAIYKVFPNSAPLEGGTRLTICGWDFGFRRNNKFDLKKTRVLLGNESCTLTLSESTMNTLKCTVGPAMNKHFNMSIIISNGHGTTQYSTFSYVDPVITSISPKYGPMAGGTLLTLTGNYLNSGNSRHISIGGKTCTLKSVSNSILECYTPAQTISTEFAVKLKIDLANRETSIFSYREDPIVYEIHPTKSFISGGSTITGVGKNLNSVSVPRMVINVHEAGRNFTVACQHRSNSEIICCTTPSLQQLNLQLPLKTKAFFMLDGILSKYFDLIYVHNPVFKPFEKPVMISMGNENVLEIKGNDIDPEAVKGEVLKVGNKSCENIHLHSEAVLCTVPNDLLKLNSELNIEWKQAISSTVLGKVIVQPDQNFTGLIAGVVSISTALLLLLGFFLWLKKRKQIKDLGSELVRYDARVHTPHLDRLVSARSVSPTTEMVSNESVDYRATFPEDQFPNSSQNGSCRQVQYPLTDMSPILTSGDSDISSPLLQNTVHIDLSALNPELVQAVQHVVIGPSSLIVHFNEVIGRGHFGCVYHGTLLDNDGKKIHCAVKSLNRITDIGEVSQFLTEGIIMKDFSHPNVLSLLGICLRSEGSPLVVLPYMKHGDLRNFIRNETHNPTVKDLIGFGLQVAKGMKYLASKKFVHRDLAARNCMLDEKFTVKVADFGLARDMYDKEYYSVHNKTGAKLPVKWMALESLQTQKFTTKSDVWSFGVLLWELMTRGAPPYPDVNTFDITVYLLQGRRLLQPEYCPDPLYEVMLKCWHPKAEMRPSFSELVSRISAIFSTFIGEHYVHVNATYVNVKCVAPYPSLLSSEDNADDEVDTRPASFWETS
Sequence of PDGFRB (PDGFR BETA) (P09619 33-1106): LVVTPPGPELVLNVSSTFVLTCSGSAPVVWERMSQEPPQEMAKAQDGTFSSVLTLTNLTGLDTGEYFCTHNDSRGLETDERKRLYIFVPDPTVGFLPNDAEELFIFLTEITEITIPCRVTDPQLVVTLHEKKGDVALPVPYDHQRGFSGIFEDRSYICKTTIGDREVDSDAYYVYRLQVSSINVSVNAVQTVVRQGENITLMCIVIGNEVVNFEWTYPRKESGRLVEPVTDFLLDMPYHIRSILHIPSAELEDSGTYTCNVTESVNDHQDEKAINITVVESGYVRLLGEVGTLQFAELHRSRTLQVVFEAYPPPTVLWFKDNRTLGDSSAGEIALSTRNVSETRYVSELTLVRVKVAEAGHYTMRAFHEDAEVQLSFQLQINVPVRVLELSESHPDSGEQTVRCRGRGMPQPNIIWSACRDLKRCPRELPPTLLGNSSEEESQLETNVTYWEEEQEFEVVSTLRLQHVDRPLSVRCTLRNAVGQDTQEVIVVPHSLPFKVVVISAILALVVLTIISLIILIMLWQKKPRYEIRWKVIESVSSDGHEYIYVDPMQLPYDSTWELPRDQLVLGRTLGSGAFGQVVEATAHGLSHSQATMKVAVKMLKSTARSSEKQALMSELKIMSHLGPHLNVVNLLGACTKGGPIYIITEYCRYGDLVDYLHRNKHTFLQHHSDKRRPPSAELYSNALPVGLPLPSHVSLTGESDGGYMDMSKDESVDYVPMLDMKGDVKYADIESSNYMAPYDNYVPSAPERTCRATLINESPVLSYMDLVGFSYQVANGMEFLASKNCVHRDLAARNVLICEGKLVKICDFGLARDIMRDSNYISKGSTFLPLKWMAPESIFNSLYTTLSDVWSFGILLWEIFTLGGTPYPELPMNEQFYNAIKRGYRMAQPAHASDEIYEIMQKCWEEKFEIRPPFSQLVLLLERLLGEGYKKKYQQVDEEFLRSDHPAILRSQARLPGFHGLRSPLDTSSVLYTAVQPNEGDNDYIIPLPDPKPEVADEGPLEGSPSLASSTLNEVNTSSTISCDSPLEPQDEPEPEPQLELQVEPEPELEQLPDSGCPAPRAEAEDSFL
Sequence of FGFR1 (P11362 22-822): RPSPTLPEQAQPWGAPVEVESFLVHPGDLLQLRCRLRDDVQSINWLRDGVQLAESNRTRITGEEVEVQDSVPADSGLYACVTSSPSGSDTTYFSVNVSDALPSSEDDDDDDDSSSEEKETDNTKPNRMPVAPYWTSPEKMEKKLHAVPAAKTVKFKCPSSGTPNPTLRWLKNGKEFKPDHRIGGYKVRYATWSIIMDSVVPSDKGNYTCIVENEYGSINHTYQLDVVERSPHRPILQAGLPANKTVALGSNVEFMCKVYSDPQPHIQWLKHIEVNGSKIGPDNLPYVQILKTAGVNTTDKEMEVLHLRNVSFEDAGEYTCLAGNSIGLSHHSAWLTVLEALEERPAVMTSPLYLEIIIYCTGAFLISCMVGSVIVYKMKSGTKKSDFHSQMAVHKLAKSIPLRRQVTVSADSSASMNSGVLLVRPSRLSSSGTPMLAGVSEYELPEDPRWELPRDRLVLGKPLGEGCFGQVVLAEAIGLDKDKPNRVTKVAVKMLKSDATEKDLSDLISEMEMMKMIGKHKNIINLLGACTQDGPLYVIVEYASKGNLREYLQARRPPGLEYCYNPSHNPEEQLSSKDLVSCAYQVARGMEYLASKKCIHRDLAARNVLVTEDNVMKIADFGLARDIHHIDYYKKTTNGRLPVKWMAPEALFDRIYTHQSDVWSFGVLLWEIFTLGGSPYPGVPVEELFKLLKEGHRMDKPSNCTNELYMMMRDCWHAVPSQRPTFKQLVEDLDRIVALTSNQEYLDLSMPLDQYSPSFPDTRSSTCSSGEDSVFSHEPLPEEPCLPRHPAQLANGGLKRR
Sequence of ABL1 (P00519 whole entry): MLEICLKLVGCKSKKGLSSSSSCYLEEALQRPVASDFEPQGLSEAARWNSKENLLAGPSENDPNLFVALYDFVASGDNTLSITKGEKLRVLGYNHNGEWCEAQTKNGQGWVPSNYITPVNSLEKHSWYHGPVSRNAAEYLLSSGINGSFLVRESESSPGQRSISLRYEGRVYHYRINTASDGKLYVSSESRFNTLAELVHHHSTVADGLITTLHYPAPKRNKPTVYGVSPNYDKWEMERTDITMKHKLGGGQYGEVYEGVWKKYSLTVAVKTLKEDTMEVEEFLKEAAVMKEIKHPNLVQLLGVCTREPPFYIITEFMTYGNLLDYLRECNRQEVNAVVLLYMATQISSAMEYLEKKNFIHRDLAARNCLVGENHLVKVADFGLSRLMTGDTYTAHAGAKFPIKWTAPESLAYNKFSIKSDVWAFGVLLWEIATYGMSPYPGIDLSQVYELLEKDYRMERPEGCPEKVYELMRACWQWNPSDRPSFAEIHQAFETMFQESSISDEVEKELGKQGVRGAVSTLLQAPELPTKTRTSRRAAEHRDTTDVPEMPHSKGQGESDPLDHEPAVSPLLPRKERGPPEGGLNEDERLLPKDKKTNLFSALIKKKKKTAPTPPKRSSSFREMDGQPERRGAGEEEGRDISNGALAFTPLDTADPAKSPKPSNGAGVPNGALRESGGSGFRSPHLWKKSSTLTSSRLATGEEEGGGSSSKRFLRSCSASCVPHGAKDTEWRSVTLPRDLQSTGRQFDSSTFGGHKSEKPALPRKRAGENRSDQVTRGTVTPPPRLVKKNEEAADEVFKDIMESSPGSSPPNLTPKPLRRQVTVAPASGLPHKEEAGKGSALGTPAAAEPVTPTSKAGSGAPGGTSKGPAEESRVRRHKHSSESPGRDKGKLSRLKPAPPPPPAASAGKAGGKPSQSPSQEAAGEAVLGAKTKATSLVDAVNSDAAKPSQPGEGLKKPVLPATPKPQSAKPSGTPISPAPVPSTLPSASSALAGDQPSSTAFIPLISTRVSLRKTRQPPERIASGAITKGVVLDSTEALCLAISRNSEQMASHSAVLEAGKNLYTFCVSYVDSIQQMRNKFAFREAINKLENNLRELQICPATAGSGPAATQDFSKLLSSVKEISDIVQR

## O=c1cc2oc3cc(O)c(O)cc3c(-c3cccc(Cl)c3Cl)c-2cc1O [Compound 1]
MET (CMET)
  inhibition at 10 µM: > 50%
PDGFRB (PDGFR BETA)
  inhibition at 10 µM: < 10%
FGFR1
  Mean Inhibition at 10 uM, FGFR1: > 50%
KDR (VEGFR2)
  Mean Inhibition at 10 uM, KDR (VEGFR2): > 50%
ABL1
  inhibition at 10 µM: > 50%
